# Measurements reported in ChEMBL document CHEMBL1123462, “Indolo[2,1-c][1,4]benzodiazepines: a new class of antiallergic agents” (J Med Chem, 1986).
# How the values were obtained:
# [1] = tested on: Rattus norvegicus; assay: Compound was tested for percent inhibition, at 3.3 mg/kg administered intraperitoneally against histamine by Dunnett's test; type: functional; conditions: ip, route intraperitoneal
# Outline: (§1)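 Male Sprague-Dawley rats were given 0.05 mL of high-titer IgE rat anti-ovalbumin antiserum intradermally. 24 h later: iv ovalbumin plus Evans Blue in saline, with simultaneous intradermal serotonin and histamine. Drug given ip 1 h before antigen. At 30 min, skin was reflected and wheal size and colour scored against a chart. %inhibition = (1 − mean treated/mean control score)×100. Dunnett's test, p ≤ 0.05.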
# [2] = tested on: Cavia porcellus; assay: Compound was tested for the inhibition of guinea pig active lung anaphylaxis (ALA) at 1 mg/kg iv; type: functional
# Outline: (§2)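 Guinea pigs were sensitized with egg albumin 1 mg sc plus Bordetella pertussis vaccine adjuvant. Two weeks later: pentobarbital 65 mg/kg ip, then trachea, jugular vein and carotid cannulated. Drug given iv before an iv egg albumin challenge (0.5 mg/kg). Airway resistance (bronchoconstriction) and arterial pressure monitored. %inhibition given as mean ± SE; ED50 iv with 95% confidence limits.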
# [3] = tested on: Rattus norvegicus; assay: Compound was tested for the inhibition of rat passive cutaneous anaphylaxis (PCA) administered intraperitoneally; type: functional; conditions: ip; outline: as §1
# [4] = tested on: Rattus norvegicus; assay: Compound was tested for percent inhibition, at 3.3 mg/kg administered intraperitoneally against rat passive cutaneous anaphylaxis by Dunnett's test; type: functional; conditions: ip, route intraperitoneal; outline: as §1
# [5] = tested on: Rattus norvegicus; assay: Compound was tested for the inhibition of rat passive cutaneous anaphylaxis (PCA) at 0.37 mg/kg dose ip (1h pretreatment); type: functional; conditions: route intraperitoneal; outline: as §1
# [6] = tested on: Rattus norvegicus; assay: Compound was tested for percent inhibition, at 0.37 mg/kg administered intraperitoneally against histamine; type: functional; conditions: ip, route intraperitoneal; outline: as §1
# [7] = tested on: Rattus norvegicus; assay: Compound was tested for percent inhibition, at 3.3 mg/kg administered intraperitoneally against serotonin by Dunnett's test; type: functional; conditions: ip, route intraperitoneal; outline: as §1
# [8] = tested on: Rattus norvegicus; assay: Compound was tested […] for the inhibition of serotonin release in rat peritoneal cell; type: functional
# [9] = tested on: Rattus norvegicus; assay: Compound was tested for percent inhibition, at 0.37 mg/kg administered intraperitoneally against serotonin by Dunnett's test; type: functional; conditions: ip, route intraperitoneal; outline: as §1
# [10] = tested on: Rattus norvegicus; assay: Compound was tested for the inhibition of rat passive cutaneous anaphylaxis (PCA) at 10 mg/kg dose ip (1h pretreatment); type: functional; conditions: route intraperitoneal
# [11] = tested on: Rattus norvegicus; assay: Compound was tested for percent inhibition, at 0.12 mg/kg administered intraperitoneally against histamine; type: functional; conditions: ip, read-out: Inhibition, route intraperitoneal; outline: as §1
# [12] = tested on: Rattus norvegicus; assay: Compound was tested for percent inhibition, at 0.12 mg/kg administered intraperitoneally against serotonin by Dunnett's test; type: functional; conditions: ip, read-out: Inhibition, route intraperitoneal; outline: as §1
# [13] = tested on: Cavia porcellus; assay: Compound was tested for the inhibition of guinea pig active lung anaphylaxis (ALA) administered intravenously; type: functional; conditions: iv; outline: as §2
# [14] = tested on: Rattus norvegicus; assay: Compound was tested for percent inhibition, at 0.12 mg/kg administered intraperitoneally against rat passive cutaneous anaphylaxis by Dunnett's test; type: functional; conditions: ip, read-out: Inhibition, route intraperitoneal; outline: as §1
# [15] = tested on: Rattus norvegicus; assay: Compound was tested for percent inhibition, at 0.37 mg/kg administered intraperitoneally against histamine by Dunnett's test; type: functional; conditions: ip, route intraperitoneal; outline: as §1
# [16] = tested on: Rattus norvegicus; assay: Compound was tested for percent inhibition, at 1 mg/kg administered intravenously against rat passive cutaneous anaphylaxis by Dunnett''s test; conditions: iv, read-out: Inhibition
# [17] = tested on: Rattus norvegicus; assay: Compound was tested for the inhibition of rat passive cutaneous anaphylaxis (PCA) at 10 mg/kg dose iv (5 min pretreatment); type: functional
# Outline: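 Rat skin IgE/ovalbumin PCA with simultaneous intradermal histamine and serotonin wheals. Drug given iv 5 min before the iv ovalbumin/Evans Blue challenge. Read 30 min later by wheal size and colour score. %inhibition = (1 − mean treated/mean control score)×100. Dunnett's test, p ≤ 0.05.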
# [18] = tested on: Cavia porcellus; assay: Compound was tested for the inhibition of guinea pig active lung anaphylaxis (ALA) at 100 mg/kg iv; type: functional; outline: as §2
# [19] = tested on: Rattus norvegicus; assay: Compound was tested for percent inhibition, at 10 mg/kg administered intravenously against histamine by Dunnett's test; conditions: iv
# [20] = tested on: Rattus norvegicus; assay: Compound was tested for percent inhibition, at 1 mg/kg administered intravenously against histamine; conditions: iv, read-out: Inhibition
# [21] = tested on: Rattus norvegicus; assay: Compound was tested for percent inhibition, at 10 mg/kg administered intravenously against serotonin by Dunnett's test; conditions: iv
# [22] = tested on: Cavia porcellus; assay: Inhibition of guinea pig ALA at a dose of 1 mg/kg 8 hr after postdosing orally; type: functional; conditions: route oral
# Outline: (§3)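 Guinea pigs were sensitized with egg albumin 1 mg sc plus pertussis vaccine adjuvant. Two weeks later they were anesthetized (pentobarbital 65 mg/kg ip) and cannulated. Drug was given ip or orally at 1 mg/kg. Challenge with egg albumin 0.5 mg/kg iv at 1, 7, 8 or 24 h post-dose, with bronchoconstriction measured. %inhibition given as mean ± SD.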
# [23] = tested on: Cavia porcellus; assay: Inhibition of guinea pig ALA at a dose of 1 mg/kg 1 hr after postdosing intraperitoneally; type: functional; conditions: ip, route intraperitoneal; outline: as §3
# [24] = tested on: Cavia porcellus; assay: Inhibition of guinea pig ALA at a dose of 1 mg/kg 7 hr after postdosing intraperitoneally; type: functional; conditions: ip, route intraperitoneal; outline: as §3
# [25] = tested on: Cavia porcellus; assay: Inhibition of guinea pig ALA at a dose of 1 mg/kg 1 hr after postdosing orally; type: functional; conditions: route oral; outline: as §3
# [26] = tested on: Cavia porcellus; assay: Compound was tested for the inhibition of guinea pig active lung anaphylaxis (ALA) at 0.001 mg/kg iv; type: functional; outline: as §2
# [27] = tested on: Cavia porcellus; assay: Inhibition of guinea pig ALA at a dose of 1 mg/kg 24 hr after postdosing orally; type: functional; conditions: route oral; outline: as §3
# [28] = tested on: Cavia porcellus; assay: Inhibition of guinea pig ALA at a dose of 1 mg/kg 24 hr after postdosing intraperitoneally; type: functional; conditions: ip, route intraperitoneal; outline: as §3
# [29] = tested on: Cavia porcellus; assay: Percent inhibition at a dose of 1 mg/kg at given time postdosing intraperitoneally 1 h; type: functional; conditions: ip, route intraperitoneal; outline: as §3
# [30] = tested on: Rattus norvegicus; assay: Compound was tested […] for the inhibition of serotonin release in rat peritoneal cell
# [31] = tested on: Rattus norvegicus; assay: Compound was tested for percent inhibition, at 1.1 mg/kg administered intraperitoneally against serotonin by Dunnett's test; type: functional; conditions: ip, route intraperitoneal; outline: as §1
# [32] = species: Rattus norvegicus; assay: Compound was tested for the inhibition of rat passive cutaneous anaphylaxis (PCA) Percent inhibition; type: functional; outline: as §1
# [33] = tested on: Rattus norvegicus; assay: Compound was tested for the inhibition of rat passive cutaneous anaphylaxis (PCA) Dose administered intraperitoneally; type: functional; outline: as §1
# [34] = tested on: Cavia porcellus; assay: Percent inhibition at a dose of 1 mg/kg at given time postdosing orally 1 h; type: functional; conditions: route oral; outline: as §3
# [35] = tested on: Rattus norvegicus; assay: Compound was tested for percent inhibition, at 1.1 mg/kg administered intraperitoneally against histamine; type: functional; conditions: ip, route intraperitoneal; outline: as §1
# [36] = tested on: Cavia porcellus; assay: Percent inhibition at a dose of 1 mg/kg at given time postdosing intraperitoneally 24 h; type: functional; conditions: ip, route intraperitoneal; outline: as §3
# [37] = tested on: Cavia porcellus; assay: Percent inhibition at a dose of 1 mg/kg at given time postdosing intraperitoneally 7 h; type: functional; conditions: ip, route intraperitoneal; outline: as §3
# [38] = tested on: Cavia porcellus; assay: Compound was tested for the inhibition of guinea pig active lung anaphylaxis (ALA) Dose administered intravenously; type: functional; outline: as §2
# [39] = tested on: Cavia porcellus; assay: Percent inhibition at a dose of 1 mg/kg at given time postdosing orally 8 h; type: functional; conditions: route oral; outline: as §3
# [40] = tested on: Cavia porcellus; assay: Percent inhibition at a dose of 1 mg/kg at given time postdosing orally 24 h; type: functional; conditions: route oral; outline: as §3
# [41] = species: Cavia porcellus; assay: Compound was tested for the inhibition of guinea pig active lung anaphylaxis (ALA) Percent inhibition; type: functional; outline: as §2
structure (smiles),measurement,setting,value
c1ccc2c(c1)Cn1c(cc3ccccc31)C(N1CCNCC1)=N2,inhibition in vivo at 3.3 mg/kg,[1],55.7%
same,inhibition in vivo at 1 mg/kg,[2],82%
same,ED50,[3],0.43 mg/kg
same,inhibition in vivo at 3.3 mg/kg,[4],92.7%
same,inhibition in vivo at 0.37 mg/kg,[5],52%
same,inhibition in vivo at 0.37 mg/kg,[6],14.2%
same,inhibition in vivo at 3.3 mg/kg,[7],65.8%
same,IC50,[8],7.38 µM
same,inhibition in vivo at 0.37 mg/kg,[9],44.5%
c1ccc2c(c1)Cn1c(cc3ccccc31)C(N1CCOCC1)=N2,inhibition in vivo at 10 mg/kg,[10],0.4%
OCCCN1CCN(C2=Nc3ccccc3Cn3c2cc2ccccc23)CC1,inhibition in vivo at 1 mg/kg,[2],64%
same,ED50,[3],0.08 mg/kg
same,inhibition in vivo at 0.37 mg/kg,[5],92.9%
same,inhibition in vivo at 0.12 mg/kg,[11],6.8%
same,inhibition in vivo at 0.12 mg/kg,[12],24.9%
same,ED50,[13],0.69 mg/kg
same,inhibition in vivo at 0.12 mg/kg,[14],58.8%
same,IC50,[8],15.2 µM
same,inhibition in vivo at 0.37 mg/kg,[15],53%
same,inhibition in vivo at 0.37 mg/kg,[9],53.2%
O=C([O-])c1cc(=O)c2c(OCC(O)COc3cccc4oc(C(=O)[O-])cc(=O)c34)cccc2o1.[Na+].[Na+] [CROMOLYN SODIUM],ED50,[3],2.55 mg/kg
same,inhibition in vivo at 1 mg/kg,[16],37%
same,inhibition in vivo at 10 mg/kg,[17],97%
same,inhibition in vivo at 100 mg/kg,[18],25%
same,IC50,[8],256 µM
same,inhibition in vivo at 10 mg/kg,[19],8.5%
same,inhibition in vivo at 1 mg/kg,[20],0%
same,inhibition in vivo at 10 mg/kg,[21],21.4%
CN1CCC(=C2c3ccccc3CC(=O)c3sccc32)CC1 [KETOTIFEN],inhibition in vivo at 3.3 mg/kg,[1],62.5%
same,inhibition in vivo at 1 mg/kg,[22],73%
same,ED50,[3],0.32 mg/kg
same,inhibition in vivo at 3.3 mg/kg,[4],92.4%
same,inhibition in vivo at 0.37 mg/kg,[5],63.3%
same,inhibition in vivo at 0.37 mg/kg,[6],64.6%
same,inhibition in vivo at 3.3 mg/kg,[7],35.3%
same,ED50,[13],0.002 mg/kg
same,IC50,[8],22.9 µM
same,inhibition in vivo at 1 mg/kg,[23],82%
same,inhibition in vivo at 1 mg/kg,[24],68%
same,inhibition in vivo at 0.37 mg/kg,[9],14.8%
same,inhibition in vivo at 1 mg/kg,[25],68%
same,inhibition in vivo at 0.001 mg/kg,[26],57%
same,inhibition in vivo at 1 mg/kg,[27],37%
same,inhibition in vivo at 1 mg/kg,[28],6.5%
O=c1[nH]c2ccccc2n1CCCN1CCN(C(c2ccccc2)c2ccccc2)CC1 [OXATOMIDE],inhibition in vivo at 1 mg/kg,[29],16%
same,IC50,[30],20.1 µM
same,inhibition in vivo at 1.1 mg/kg,[31],35.1%
same,inhibition in vivo at 3.3 mg/kg,[1],49.3%
same,Inhibition,[32],69.1%
same,Dose,[33],1.1 mg/kg
same,ED50,[3],1.2 mg/kg
same,inhibition in vivo at 3.3 mg/kg,[4],100%
same,inhibition in vivo at 1 mg/kg,[34],-5%
same,inhibition in vivo at 1.1 mg/kg,[35],38%
same,inhibition in vivo at 1 mg/kg,[36],10.6%
same,inhibition in vivo at 1 mg/kg,[37],54%
same,inhibition in vivo at 3.3 mg/kg,[7],46.5%
same,Dose,[38],1 mg/kg
same,inhibition in vivo at 1 mg/kg,[39],45%
same,inhibition in vivo at 1 mg/kg,[40],25%
same,Inhibition,[41],43%
